Experimental data gathered from unrelated publications.
CDK5: Cyclin-dependent kinase 5 (CDK5, Homo sapiens, UniProt Q00535)
CDK5 with p25: Cyclin-dependent kinase 5, with p25 (CDK5, Homo sapiens, UniProt Q00535)
CDK5 with p35: Cyclin-dependent kinase 5, with p35 (CDK5, Homo sapiens, UniProt Q00535)

N[C@H]1CCN(c2nccc(-c3cnn4ncccc34)n2)C1  remaining binding (CDK5; binding; 1 µM): 100%
Cc1c(NC(=O)c2cc(C(N)=O)nc3cc(F)ccc23)c(C(F)(F)F)nn1Cc1ccc(C#N)cc1  remaining binding (CDK5; cell-free assay, competition with immobilised ligand; 1 µM): 100%
CC(C)c1ccc(NC(=O)c2cccs2)c(-c2nc3ccccc3[nH]c2=O)c1  activity vs control (CDK5 with p25; enzyme activity, inhibitor; 1 µM): 95%
O=C1NC(=O)c2cc(Nc3ccc(F)cc3)c(Nc3ccc(F)cc3)cc21  remaining signal (CDK5 with p35; cell-free assay; 0.5 µM): 98.5%
Cc1cc(NC(=O)c2cccc3cc(-c4cccc5[nH]nc(N)c45)ccc23)ccc1F  activity vs control (CDK5 with p25; enzyme activity, inhibitor; 0.1 µM): 94%
O=C1Nc2ccc(Cl)cc2C1=Cc1cc(Cl)c(O)c(Cl)c1  remaining signal (CDK5 with p35; cell-free assay; 0.5 µM): 94.5%
CO[C@@H](C)c1c(Nc2ccc([C@@H](N(C)C(=O)C3CCS(=O)(=O)CC3)C(F)(F)F)cc2)cnc2cc(Cl)nn12  remaining binding (CDK5; cell-free assay, competition with immobilised ligand; 1 µM): 99%
CCCOc1ccc(OC)c(F)c1C(=O)c1ccc(C(=O)N[C@@H]2CNC[C@H]2NC(=O)c2ccc3[nH]ncc3c2)cc1  remaining activity (CDK5 with p25; enzyme activity, inhibitor; 0.75 µM): 85%
CC(=O)c1c(NS(C)(=O)=O)c2cc(-c3ccc(Cl)cc3)c(-c3ccc(Cl)cc3Cl)nc2n(C)c1=O  remaining binding (CDK5; cell-free assay, competition with immobilised ligand; 1 µM): 100%
N#CCCc1ccc2c(c1)-c1[nH]c3ccc([N+](=O)[O-])cc3c1CC(=O)N2  remaining signal (CDK5 with p35; cell-free assay; 0.5 µM): 2.6%
Cc1ccc(NC(=O)c2ccc(C)c(C(F)(F)F)c2)cc1C#Cc1nn(C2CCC(O)CC2)c2ncnc(N)c12 (stereo not drawn)  remaining signal (CDK5 with p35; cell-free assay; 10 µM): 127%
NS(=O)(=O)c1cc(NC(=O)Cc2ccccc2)ccc1Oc1cccc(Cl)c1  remaining binding (CDK5; cell-free assay, competition with immobilised ligand; 1 µM): 61%
Oc1ccc(-c2nc(-c3ccncc3)c(-c3ccc(F)cc3)[nH]2)cc1  remaining signal (CDK5 with p35; cell-free assay; 0.5 µM): 97.3%
CC[C@H](C)[C@H](NC(=O)[C@H](CCC(N)=O)NC(=O)[C@H](CC(C)C)NC(=O)[C@H](CCSC)NC(=O)[C@H](CCCCN)NC(=O)[C@H](CO)NC(=O)[C@H](CO)NC(=O)[C@H](CCSC)NC(=O)[C@H](CC(C)C)NC(=O)[C@H](CC(N)=O)NC(=O)[C@@H](NC(=O)[C@@H](NC(=O)[C@H](CO)NC(=O)[C@H](CC(C)C)NC(=O)[C@H](CS)NC(=O)[C@H](CCCNC(=N)N)NC(=O)[C@H](CC(=O)O)NC(=O)[C@H](Cc1c[nH]c2ccccc12)NC(=O)[C@H](Cc1ccccc1)NC(=O)[C@H](C)NC(=O)[C@H](CCC(=O)O)NC(=O)[C@@H](N)CCCCN)C(C)C)[C@@H](C)CC)C(=O)N[C@@H](CC(N)=O)C(=O)N[C@@H](C)C(=O)O  remaining activity (CDK5 with p25; enzyme activity, inhibitor, radiometric; 100 µM, 20 min): 59%
N#Cc1ccc(Nc2ccc3[nH]c(=O)[nH]c3c2)c(Cl)c1  remaining binding (CDK5; cell-free assay, competition with immobilised ligand; 1 µM): 100%
Cc1ccc(C(=O)NCc2ccsc2)cc1C#Cc1cn(C(C)C)c2ncnc(N)c12  activity vs control (CDK5 with p25; enzyme activity, inhibitor; 1 µM): 95%
CNC(=O)c1ccc(Nc2ncc(C(F)(F)F)c(NCc3nccnc3N(C)S(C)(=O)=O)n2)cc1  remaining binding (CDK5; cell-free assay, competition with immobilised ligand; 0.1 µM): 81%
Nc1nc(Nc2ccc(S(N)(=O)=O)cc2)nn1C(=O)c1c(F)cccc1F  remaining signal (CDK5 with p35; cell-free assay; 0.5 µM): 0.212%
